Measured values from ChEMBL document CHEMBL1132112, “Novel modifications in the alkenyldiarylmethane (ADAM) series of non-nucleoside reverse transcriptase inhibitors” (J Med Chem, 1999).

How the values were obtained:
[1] = molecular target: T1, Human immunodeficiency virus type 1 reverse transcriptase (Human immunodeficiency virus 1, UniProt Q72547); assay: Inhibition of HIV-1 Reverse transcriptase using poly-(ra)-oligo(dt) as the template primer.
Method in brief: (§1)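 Purified p66/51 HIV-1 reverse transcriptase. Inhibition read as incorporation of [32P]-TTP into poly(rA)·oligo(dT) or of [32P]GTP into poly(rC)·oligo(dG) homopolymer template-primer.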

[2] = molecular target: T1, Human immunodeficiency virus type 1 reverse transcriptase; assay: Inhibition of HIV-1 Reverse transcriptase using poly-(rc)-oligo(dg) as the template primer.; method in brief: as §1
CEM-SS [3] = assay: 50% inhibitory concentration for cytopathicity of HIV-1 RF in CEM-SS cells; NA=Not active (EC50 uM); format: functional, cell-based, Homo sapiens
Method in brief: (§2)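 CEM-SS cells infected with HIV-1 RF; drug-induced protection from viral cytopathic effect read by XTT, as percent of uninfected drug-free control. EC50 is the concentration giving 50% protection. Triplicate wells on each plate, two sister plates; the plate EC50s (each a triplicate average) were averaged. XTT results were confirmed by supernatant RT and p24 levels. NA means no inhibition up to the concentration cytotoxic to uninfected cells.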

CCRF-CEM = assay: Concentration inhibiting 50% of mock-infected CEM cells.; format: functional; details: Homo sapiens
Method in brief: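 Uninfected (mock-infected) CEM-SS cultures exposed to drug. Viability by XTT, expressed as percent of drug-free control. CC50 is the concentration causing 50% cell death. Triplicates on each plate, two sister plates averaged.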

[4] = Therapeutic index was determined for the compound as CC50/EC50; details: read-out: TI
Method in brief: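 Ratio of CC50 (XTT viability, uninfected CEM-SS) to EC50 (XTT protection from HIV-1 RF cytopathicity in CEM-SS). Both values come from triplicates on each plate, two sister plates averaged. NA means no antiviral inhibition up to the cytotoxic concentration.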

CEM-SS [5] = assay: 50% inhibitory concentration for cytopathicity of HIV-1 RF in CEM-SS cells.; format: functional, cell-based; details: Homo sapiens; method in brief: as §2
CEM-SS [6] = assay: 50% inhibitory concentration for cytopathicity of HIV-1 RF in CEM-SS cells; NA=Not active; format: functional, cell-based, Homo sapiens; method in brief: as §2
[7] = molecular target: T1, Human immunodeficiency virus type 1 reverse transcriptase; assay: Inhibition of HIV-1 Reverse transcriptase using poly-(ra)-oligo(dt) as the template primer; no inhibition
Method in brief: (§3)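 Purified p66/51 HIV-1 reverse transcriptase. Inhibition read as incorporation of [32P]-TTP into poly(rA)·oligo(dT) or of [32P]GTP into poly(rC)·oligo(dG) homopolymer template-primer. IC50 taken as concentration giving 50% inhibition.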

[8] = molecular target: T1, Human immunodeficiency virus type 1 reverse transcriptase; assay: Inhibition of HIV-1 Reverse transcriptase using poly-(rc)-oligo(dg) as the template primer; NI=No inhibition; method in brief: as §3
[9] = tested on: Human immunodeficiency virus 1; assay: Inhibition of cytopathic effect of HIV-1 strain wild type enzyme NL4-3 in CEM-SS cells.; format: functional, organism-based; details: Human immunodeficiency virus 1, CEM-SS
CEM-SS [10] = assay: Inhibition of cytopathic effect of HIV-1 RT containing the specified mutation L100I in CEM-SS cells.; format: functional, cell-based, Homo sapiens
CEM-SS [11] = assay: Inhibition of cytopathic effect of HIV-1 RT containing the specified mutation Y181C in CEM-SS cells.; format: functional, cell-based, Homo sapiens
CEM-SS [12] = assay: Inhibition of cytopathic effect of HIV-1 RT containing the specified mutation K103N in CEM-SS cells.; format: functional, cell-based, Homo sapiens
CEM-SS [13] = assay: Inhibition of cytopathic effect of HIV-1 RT containing the specified mutation Y181C resistant to AZT in CEM-SS cells.; format: functional, cell-based, Homo sapiens

Row | Structure (SMILES) | IC50 ([1]; read-out: IC50) | IC50 [2] | CC50 (CCRF-CEM) | selectivity ratio [4] | EC50 (CEM-SS [5]) | further results
1 | CCC1(CCCC=C(c2cc(Cl)c(OC)c(CO)c2)c2cc(Cl)c(OC)c(CO)c2)OCCO1 | 31.6 µM | 3.2 µM | 16.9 µM |  |  | EC50 (CEM-SS [3]): Not Active
2 | COC(=O)CCCCC=C(c1cc(Cl)c(OC)c(C(=O)OC)c1)c1cc(Cl)c(OC)c(C(=O)OC)c1 | 3.35 µM | 0.47 µM | 152 µM | 101 | 1.5 µM | 
3 | COC(=O)CCCCC(c1cc(Cl)c(OC)c(C(=O)OC)c1)c1cc(Cl)c(OC)c(C(=O)OC)c1 |  | 100 µM | 21.3 µM |  |  | EC50 (CEM-SS [3]): Not Active
4 | CCC1(CCC/C=C(\c2cc(Cl)c(OC)c(C=O)c2)c2cc(Cl)c(OC)c(CO)c2)OCCO1 |  | 31.6 µM | 5.8 µM |  |  | IC50 [1]: No inhibition; EC50 (CEM-SS [6]): Not Active
5 | CCC1(CCCC=C(c2cc(Cl)c(OC)c(C(=O)OC)c2)c2cc(Cl)c(OC)c(C(=O)OC)c2)OCCO1 |  |  | 19.9 µM |  |  | IC50 [7]: Not Active; IC50 [8]: Not Active; EC50 (CEM-SS [3]): Not Active
6 | COC(=O)c1cc(C(=CCC2OCCO2)c2cc(Cl)c(OC)c(C(=O)OC)c2)cc(Cl)c1OC | 20.5 µM | 3.2 µM | 26 µM | 4 | 6.5 µM | 
7 | COC(=O)c1cc(C(=CCCCCBr)c2cc(Cl)c(OC)c(C(=O)OC)c2)cc(Cl)c1OC | 1.9 µM | 11 µM | 98.7 µM |  | 2.8 µM | 
8 | CCC(=O)CCCC=C(c1cc(Cl)c(OC)c(C=O)c1)c1cc(Cl)c(OC)c(C=O)c1 |  |  | 1.13 µM |  |  | EC50 (CEM-SS [6]): Not Active
9 | COC(=O)CCCC=C(c1cc(Cl)c(OC)c(C(=O)OC)c1)c1cc(Cl)c(OC)c(C(=O)OC)c1 |  |  | 31.6 µM |  |  | EC50 [9]: 1.78 µM; EC50 (CEM-SS [10]): > 0.16 µM; EC50 (CEM-SS [11]): > 50 µM; EC50 (CEM-SS [12]): > 50 µM; EC50 (CEM-SS [13]): > 50 µM
10 | COC(=O)CCC=C(c1cc(Cl)c(OC)c(C(=O)OC)c1)c1cc(Cl)c(OC)c(C(=O)OC)c1 | > 100 µM | 7.2 µM | 29.4 µM | 6.1 | 4.8 µM | 
11 | CCC(=O)CCCC=C(c1cc(Cl)c(OC)c(C(=O)OC)c1)c1cc(Cl)c(OC)c(C(=O)OC)c1 |  | 1 µM | 24.6 µM | 8.8 | 2.8 µM | 
